# Source: ChEMBL document CHEMBL4130408, “Photoactivation provides a mechanistic explanation for pan-assay interference behaviour of 2-aminopyrroles in lipoxygenase inhibition” (Eur J Med Chem, 2017)
# Target: T1, Polyunsaturated fatty acid lipoxygenase ALOX15 (Homo sapiens) (UniProt P16050)
# T1 sequence (whole entry): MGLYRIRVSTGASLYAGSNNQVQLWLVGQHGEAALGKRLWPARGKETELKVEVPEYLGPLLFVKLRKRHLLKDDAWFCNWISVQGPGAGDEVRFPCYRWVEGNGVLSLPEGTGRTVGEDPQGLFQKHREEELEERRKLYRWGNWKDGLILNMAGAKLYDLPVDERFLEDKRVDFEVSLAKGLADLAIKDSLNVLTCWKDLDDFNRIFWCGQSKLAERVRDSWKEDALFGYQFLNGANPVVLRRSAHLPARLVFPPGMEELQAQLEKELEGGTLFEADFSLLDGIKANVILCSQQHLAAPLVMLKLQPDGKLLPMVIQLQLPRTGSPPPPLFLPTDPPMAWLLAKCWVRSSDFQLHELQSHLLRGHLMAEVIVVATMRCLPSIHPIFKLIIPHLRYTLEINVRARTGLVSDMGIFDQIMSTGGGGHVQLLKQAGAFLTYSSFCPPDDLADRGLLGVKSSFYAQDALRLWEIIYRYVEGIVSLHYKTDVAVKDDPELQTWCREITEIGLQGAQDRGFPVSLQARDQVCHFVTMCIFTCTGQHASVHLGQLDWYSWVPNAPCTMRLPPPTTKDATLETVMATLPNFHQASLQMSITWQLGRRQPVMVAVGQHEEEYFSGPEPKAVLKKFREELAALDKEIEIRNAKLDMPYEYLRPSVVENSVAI
# Experiment: Inhibition of recombinant human 15-LOX-1 expressed in Escherichia coli BL21(DE3) assessed as residual activity at 50 uM using linoleic acid as substrate preincubated for 10 mins followed by substrate addition
# In short: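 h-15-LOX-1 (1:100 enzyme stock, 1:400 final) preincubated 10 min at room temperature with inhibitor in 25 mM HEPES pH 7.4, then linoleic acid added to 25 µM final (inhibitor 50 µM final). 13(S)-HpODE formation read as A234 over time, rate taken from linear part within first 16 min; no-inhibitor = 100%, no-enzyme = 0%. Triplicate.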
row,SMILES,Activity
1,Nc1[nH]c(C(=O)c2ccccc2)c(-c2ccccc2Br)c1C(=O)NCCc1ccc(Cl)cc1Cl,93.8%
2,Nc1[nH]c(C(=O)c2ccccc2)c(-c2ccc(Cl)cc2)c1C(=O)O,87.9%
3,Nc1[nH]c(C(=O)c2ccccc2)c(-c2ccccc2Cl)c1C(=O)NCCc1c[nH]c2ccccc12,98.2%
4,Nc1[nH]c(C(=O)c2ccccc2)c(-c2cccnc2)c1C(=O)NCCc1c[nH]c2ccccc12,82.5%
5,Nc1[nH]c(C(=O)c2ccccc2)c(-c2ccc3ccccc3c2)c1C(=O)NC1CC1,83.5%
6,NC(=O)c1c(N)[nH]c(C(=O)c2ccccc2)c1-c1ccccc1Cl,114%
7,Nc1[nH]c(C(=O)c2ccccc2)c(-c2ccc3ccccc3c2)c1C(=O)NCc1cccc2ccccc12,98.6%
8,Nc1[nH]c(C(=O)c2ccccc2)c(-c2ccccc2C(F)(F)F)c1C(=O)NCc1cccc2ccccc12,85%
9,Nc1[nH]c(C(=O)c2ccccc2)c(-c2ccncc2)c1C(=O)NCc1cccc2ccccc12,95.1%
10,Nc1[nH]c(C(=O)c2ccccc2)c(-c2ccc(Cl)c(F)c2)c1C(=O)c1c[nH]c2ccccc12,91.7%
11,COc1cc(-c2c(C(=O)c3ccccc3)[nH]c(N)c2C(=O)NCCc2c[nH]c3ccccc23)ccc1F,37.1%
12,NC(=O)c1c(N)[nH]c(C(=O)c2ccccc2)c1-c1ccc2c(c1)OCO2,92.3%
13,Nc1[nH]c(C(=O)c2ccccc2)c(-c2ccc([N+](=O)[O-])cc2)c1C(=O)NCCc1c[nH]c2ccccc12,54.3%
14,Nc1[nH]c(C(=O)c2ccccc2)c(-c2ccccn2)c1C(=O)NCCCCl,92.1%
15,COc1ccc(-c2c(C(=O)c3ccccc3)[nH]c(N)c2C(=O)c2ccccc2)cc1OC,97.9 to 105%
16,COC(=O)c1c(N)[nH]c(C(=O)c2ccccc2)c1-c1ccc(Cl)cc1,96%
17,Nc1[nH]c(C(=O)c2ccccc2)c(-c2cccnc2)c1C(=O)NC1CCCCC1,77.5%
18,Cc1ccc([C@H](C)NC(=O)c2c(N)[nH]c(C(=O)c3ccccc3)c2-c2cc(Cl)cc(Cl)c2)cc1,77.3%
19,CC(C)(C)C(=O)c1c(N)[nH]c(C(=O)c2ccccc2)c1-c1ccc(Cl)cc1,94.5%
20,Nc1[nH]c(C(=O)c2ccccc2)c(-c2ccc(C(F)(F)F)cc2)c1C(=O)NCCc1c[nH]c2ccccc12,43.5%
21,Nc1[nH]c(C(=O)c2ccccc2)c(-c2cccc3ccccc23)c1C(=O)c1ccccc1,108%
22,Nc1[nH]c2ccccc2c1C(=O)NC1CC1,126%

row,SMILES,Activity
1,NC(=O)c1c(N)[nH]c(C(=O)c2ccccc2)c1-c1ccccc1C(F)(F)F,93.6%
2,Nc1[nH]c(C(=O)c2ccccc2)c(-c2ccccc2Br)c1C(=O)NCCc1c[nH]c2ccccc12,61.9%
3,Cc1ccccc1-c1c(C(=O)c2ccccc2)[nH]c(N)c1C(=O)NCCc1c[nH]c2ccccc12,62.5%
4,Nc1[nH]c(C(=O)c2ccccc2)c(-c2ccccc2)c1C(=O)NCCc1c[nH]c2ccccc12,63.2%
5,Cc1cc(C)cc(-c2c(C(=O)c3ccccc3)[nH]c(N)c2C(=O)NCCc2c[nH]c3ccccc23)c1,-47.3%
6,Nc1[nH]c(C(=O)c2ccccc2)c(-c2ccc(Cl)cc2Cl)c1C(=O)NCCc1c[nH]c2ccccc12,22.8%
7,CC(C)(C)C(=O)c1c(N)[nH]c(C(=O)c2ccccc2)c1-c1ccc([N+](=O)[O-])cc1,110%
8,Nc1[nH]c(C(=O)c2ccccc2)c(-c2ccccn2)c1C(=O)c1c[nH]c2ccccc12,104%
9,Nc1[nH]c(C(=O)c2ccccc2)c(-c2ccncc2)c1C(=O)NCc1ccc(Cl)cc1,86.6%
10,COc1ccc(-c2c(C(=O)c3ccccc3)[nH]c(N)c2C(=O)c2c[nH]c3ccccc23)cc1OC,82.5%
11,CC(C)(C)C(=O)c1c(N)[nH]c(C(=O)c2ccccc2)c1-c1ccc(F)cc1,91.4%
12,Nc1[nH]c(C(=O)c2ccccc2)c(-c2cccc3ccccc23)c1C(=O)c1c(-c2ccccc2)[nH]c2ccccc12,89.9%
13,Nc1[nH]c(C(=O)c2ccccc2)c(-c2cccc(Br)c2)c1C(=O)c1ccccc1,61.2%
14,NC(=O)c1c(N)[nH]c(C(=O)c2ccccc2)c1-c1ccccn1,82.1%
15,Nc1[nH]c(C(=O)c2ccccc2)c(-c2cccc(C(F)(F)F)c2)c1C(=O)NCc1cccc2ccccc12,2.31%
16,Cc1[nH]c2ccccc2c1C(=O)NCc1ccc(CNC(=O)c2c(N)[nH]c3ccccc23)cc1,115%
17,N#Cc1c(N)[nH]c(C(=O)c2ccccc2)c1-c1ccc(Cl)cc1,92.2%
18,Nc1[nH]c(C(=O)c2ccccc2)c(-c2ccc(Cl)cc2Br)c1C(=O)c1cccs1,91.2%
19,Nc1[nH]c(C(=O)c2ccccc2)c(-c2ccc(Cl)cc2)c1C(=O)c1c[nH]c2ccccc12,73.9%
20,Nc1[nH]c(C(=O)c2ccccc2)c(-c2ccc3c(c2)OCO3)c1C(=O)NCCc1c[nH]c2ccccc12,62.7%
21,Nc1[nH]c(C(=O)c2ccccc2)c(-c2ccc3ccccc3c2)c1C(=O)NCc1ccc(F)cc1,86%
22,CC(C)(C)C(=O)c1c(N)[nH]c(C(=O)c2ccccc2)c1-c1ccccc1Br,82.9%

# The remaining lines, values ahead:
row,Activity,SMILES
1,71%,Nc1[nH]c(C(=O)c2ccc(Br)cc2)c(-c2ccccc2Cl)c1C(=O)NCCc1c[nH]c2ccccc12
2,63.8%,COc1ccc(-c2c(C(=O)c3ccc(Br)cc3)[nH]c(N)c2C(=O)NCCc2c[nH]c3ccccc23)cc1OC
3,84.7%,Nc1[nH]c(C(=O)c2ccccc2)c(-c2ccc(Cl)cc2)c1C(=O)NCCc1c[nH]c2ccccc12
4,63.4%,N#Cc1c(N)[nH]c(C(=O)c2ccccc2)c1-c1ccc(Br)cc1
5,33.3%,Cc1ccc(-c2c(C(=O)c3ccccc3)[nH]c(N)c2C(=O)NCCc2c[nH]c3ccccc23)cc1
6,95%,Nc1[nH]c(C(=O)c2ccc(Br)cc2)c(-c2ccc(Br)cc2)c1C(=O)NC1CC1
7,100%,Nc1[nH]c(C(=O)c2ccccc2)c(-c2ccc(Br)cc2)c1C(=O)N1CCN(CCO)CC1
8,83.4%,Nc1[nH]c(C(=O)c2ccc(Br)cc2)c(-c2ccc(Br)cc2)c1C(=O)NC1CCCCC1
9,107%,CCCCNC(=O)c1c(N)[nH]c(C(=O)c2ccc(F)cc2)c1-c1ccc(Cl)cc1C
10,69%,Nc1[nH]c(C(=O)c2ccc(Br)cc2)c(-c2ccccc2)c1C(=O)NCCc1c[nH]c2ccccc12
11,40.1%,COc1ccc(C(=O)c2[nH]c(N)c(C(=O)NCCc3c[nH]c4ccccc34)c2-c2ccc(Br)cc2)cc1
12,68.9%,Nc1[nH]c(C(=O)c2ccc(Br)cc2)c(-c2ccc(F)cc2)c1C(=O)NCCc1c[nH]c2ccccc12
13,87.2%,CC(C)(C)C(=O)c1c(N)[nH]c(C(=O)c2ccccc2)c1-c1ccc(Br)cc1
14,35.3%,COc1ccc(-c2c(C(=O)c3ccccc3)[nH]c(N)c2C(=O)NCCc2c[nH]c3ccccc23)cc1
15,86.4%,COc1ccc(C(=O)c2[nH]c(N)c(C(=O)NCCc3ccc(Cl)cc3Cl)c2-c2ccccc2Br)cc1
16,63.2%,Nc1[nH]c(C(=O)c2ccccc2)c(-c2ccc(Br)cc2)c1C(=O)c1ccccc1

row,Activity,SMILES
1,42%,Nc1[nH]c(C(=O)c2ccc(Br)cc2)c(-c2ccccn2)c1C(=O)NCCc1c[nH]c2ccccc12
2,87%,Nc1[nH]c(C(=O)c2ccc(Br)cc2)c(-c2ccc(Br)cc2)c1C(=O)N1CCOCC1
3,81.3%,Nc1[nH]c(C(=O)c2ccccc2)c(-c2ccc(Br)cc2)c1C(=O)c1cccs1
4,68.1%,COc1ccc(C(=O)c2[nH]c(N)c(C(=O)NCCc3c[nH]c4ccccc34)c2-c2ccc(Cl)cc2)cc1
5,94.7%,COc1ccc(-c2c(C(=O)c3ccccc3)[nH]c(N)c2C(=O)c2ccc(Br)cc2)cc1OC
6,105%,Nc1[nH]c(C(=O)c2ccc(Cl)cc2)c(-c2ccc(Br)cc2)c1C(=O)NCc1ccc(Cl)cc1Cl
7,69.3%,Nc1[nH]c(C(=O)c2ccc(Br)cc2)c(-c2c(F)cccc2F)c1C(=O)NCCc1c[nH]c2ccccc12
8,53.3%,Nc1[nH]c(C(=O)c2ccccc2)c(-c2ccc(O)cc2)c1C(=O)NCCc1c[nH]c2ccccc12
9,69.3%,Nc1[nH]c(C(=O)c2ccc(Br)cc2)c(-c2ccc(Cl)cc2Cl)c1C(=O)NCCc1c[nH]c2ccccc12
10,77.6%,Nc1[nH]c(C(=O)c2ccc(Br)cc2)c(-c2ccc(Br)cc2)c1C(=O)NCc1cccc2ccccc12
11,114%,CN(C)CCCNC(=O)c1c(N)[nH]c(C(=O)c2ccc(Br)cc2)c1-c1ccc(Br)cc1
12,30.6%,Nc1[nH]c(C(=O)c2ccc(Br)cc2)c(-c2ccc(Br)cc2)c1C(=O)NCCc1c[nH]c2ccccc12
13,29.7%,Cc1[nH]c2ccccc2c1C(=O)c1c(N)[nH]c(C(=O)c2ccc(Br)cc2)c1-c1ccc(Br)cc1
14,87.5%,Nc1[nH]c(C(=O)c2ccccc2)c(-c2ccc(Br)cc2)c1C(=O)NC1CCCCC1
15,99.2%,CCCCCCCCCCCCCCNC(=O)c1c(N)[nH]c(C(=O)c2ccc(Br)cc2)c1-c1ccc(Br)cc1
16,91.2%,Nc1[nH]c(C(=O)c2ccc(Br)cc2)c(-c2ccc(Br)cc2)c1C(=O)NCc1ccc(-c2ccccc2)cc1
